Experimental data: PMC12264769 (RSC Medicinal Chemistry, 2025)
Like-named read-outs stand apart in the source and are kept apart here.

How the values were obtained:
[1] = system: murine mammary carcinoma cell line (4T1); test: MTT anti-proliferative assay, 4T1; format: cell-based; conditions: read-out: 4T1 IC50, 48-hour treatment, mean ± SD (n = 2)
[2] = system: prostatic small cell carcinoma cell line (PC-3); test: MTT anti-proliferative assay, PC-3; format: cell-based
[3] = system: human breast cancer cell line (MCF-7); test: MTT anti-proliferative assay, MCF-7; format: cell-based
[4] = system: normal human embryonic kidney (HEK-293) cell line; test: MTT cytotoxicity towards normal cell line HEK-293; format: cell-based
[5] = system: MCF-7 cells; test: annexin-V/FITC-PI apoptosis assay; format: cell-based, human; conditions: MCF-7, 48 hours, at respective IC50
[6] = system: MCF-7 cells; test: Nuclear staining assay; format: cell-based, human; conditions: MCF-7, IC50, 48 hours, vs control and BG-45
[7] = system: MCF-7 cells; test: ROS generation; format: cell-based, human; conditions: MCF-7, IC50 dose, vs 1% DMSO control
In short: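 After 24 h in 12-well plates, MCF-7 cells were treated for 48 h with test compound, reference compound, or 1% DMSO as control. Medium was replaced with 10 μM DCFH-DA for 10 min at 37 °C in darkness. DCF fluorescence was imaged by laser scanning confocal microscopy at 60× (ex 485 nm, em 535 nm). Intensity was quantified by image analysis as relative fluorescence (%) versus control. Data are mean standard deviation (n = 2), with one-way ANOVA.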

[8] = read-out: PC-3 IC50, MTT, 48-hour treatment, mean ± SD (n = 2)
[9] = read-out: MCF-7 IC50, MTT, 48-hour treatment, mean ± SD (n = 2)
[10] = read-out: HEK-293 IC50, MTT, 48-hour treatment, mean ± SD (n = 2)
[11] = Homo sapiens, MCF7, 48 h, read-out: MCF-7 IC50, MTT, 48-hour treatment, mean ± SD (n = 2)

Row | Structure (SMILES) | IC50 [1] [µM] | IC50 [2, 8] [µM] | IC50 [3, 9] [µM] | IC50 [3, 11] [µM] | IC50 [4, 10] [µM] | further results
1 | COc1ccc(-c2noc(-c3cccs3)c2C(F)(F)F)cc1 [TTI-3] | 24.3 ± 0.24 | 21.97 ± 0.21 | 21.5 ± 0.11 |  | 102.2 ± 0.27 | 
2 | COc1ccc(-c2noc(-c3cccs3)c2C(F)(F)F)cc1OC [TTI-4, 3-(3,4-dimethoxyphenyl)-5-(thiophen-2-yl)-4-(trifluoromethyl)isoxazole] | 11.6 ± 0.35 | 8.08 ± 0.29 | 2.91 ± 0.13 |  | 70.49 ± 0.22 | superior anti-breast cancer activity than TTI-3 ([3]; MCF-7 IC50 compared with TTI-3): 7 times
3 | FC(F)(F)c1c(-c2ccc3c(c2)OCCO3)noc1-c1cccs1 [TTI-5, 3-(2,3-dihydrobenzo[b][1,4]dioxin-6-yl)-5-(thiophen-2-yl)-4-(trifluoromethyl)isoxazole] | 28.6 ± 0.09 | 26.89 ± 0.11 |  |  | 109.7 ± 0.13 | 
4 | COc1cc(-c2noc(-c3cccs3)c2C(F)(F)F)cc(OC)c1OC [TTI-6, 5-(thiophen-2-yl)-4-(trifluoromethyl)-3-(3,4,5-trimethoxyphenyl)isoxazole] | 10.9 ± 0.2 | 7.67 ± 0.31 | 1.91 ± 0.09 | 1.92 |  | total apoptotic percentage (Q2 and Q4) [5]: 50.0 ± 1.3%; nuclear / cell morphology (DAPI, AO staining) [6]: significant alteration in cell morphology; selectivity for MCF-7 over other cancer cell lines (first value) ([3]; matches 4T1/MCF-7 IC50 ratio): 5.70 fold; selectivity for MCF-7 over other cancer cell lines (second value) ([3]; matches PC-3/MCF-7 IC50 ratio): 4 fold; selectivity for MCF-7 cells over HEK-293 cell lines ([3]; ratio of IC50 values): 35.62 fold; IC50 ([4]; Homo sapiens, HEK293, 48 h, read-out: HEK-293 IC50, MTT, 48-hour treatment, mean ± SD (n = 2)): 68.29 ± 0.11 µM; relative fluorescence intensity vs control (ROS) [7]: significant increase
5 | FC(F)(F)c1c(-c2ccc(Cl)cc2)noc1-c1cccs1 [TTI-9] | 21.72 ± 0.19 | 21.92 ± 0.21 | 20.4 ± 0.21 |  | 96.6 ± 0.47 | 

Further lines, with some results ahead:

Row | IC50 [1] [µM] | IC50 [2, 8] [µM] | IC50 [3, 9] [µM] | IC50 [3, 11] [µM] | Structure (SMILES) | IC50 [4, 10] [µM] | further results
6 | 19.36 ± 0.19 | 20.99 ± 0.19 | 19.3 ± 0.24 |  | FC(F)(F)c1ccc(-c2noc(-c3cccs3)c2C(F)(F)F)cc1 [TTI-11] | 92.75 ± 0.15 | 
7 | 17 ± 0.31 | 15.4 ± 0.25 | 17.03 ± 0.12 |  | O=[N+]([O-])c1ccc(-c2noc(-c3cccs3)c2C(F)(F)F)cc1 [TTI-12, 3-(4-nitrophenyl)-5-(thiophen-2-yl)-4-(trifluoromethyl)isoxazole] | 83.77 ± 0.28 | 
8 | 15.15 ± 0.1 | 14.2 ± 0.41 |  | 13.4 ± 0.19 | COc1ccc(-c2noc(-c3ccc(C)s3)c2C(F)(F)F)cc1OC [TTI-13, 3-(3,4-dimethoxyphenyl)-5-(5-methylthiophen-2-yl)-4-(trifluoromethyl)isoxazole] | 75.91 ± 0.16 | 
9 | 11.7 ± 0.14 |  | 9.09 ± 0.25 |  | COc1ccc(-c2noc(-c3cccs3)c2C(F)F)cc1OC [TTI-14, 4-(difluoromethyl)-3-(3,4-dimethoxyphenyl)-5-(thiophen-2-yl)isoxazole] | 71.14 ± 0.21 | IC50 ([2]; 48 h, read-out: PC-3 IC50, MTT, 48-hour treatment, mean ± SD (n = 2)): 13 ± 0.17 µM
10 | 14.3 ± 0.21 | 13.7 ± 0.39 |  | 9.44 ± 0.22 | FC(F)(F)c1c(-c2cnn3c(-c4ccccc4)ccnc23)noc1-c1cccs1 [TTI-15, 3-(7-phenylpyrazolo[1,5-a]pyrimidin-3-yl)-5-(thiophen-2-yl)-4-(trifluoromethyl)isoxazole] | 74.3 ± 0.25 | 
